ChEMBL document CHEMBL1177852, “Design and preparation of aza-analogues of benzo[c]phenanthridine framework with cytotoxic and antiplasmodial activities” (Eur J Med Chem, 2010)

Assays:
[1] = test system: Plasmodium falciparum; assay: Antiplasmodial activity against chloroquine-resistant Plasmodium falciparum FcB1/Columbia after 48 hrs; type: functional, organism-based
Outline: (§1)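 P. falciparum cultured by Trager–Jensen method with modifications; cultures synchronized by 5% D-sorbitol lysis. Parasites incubated with compound at increasing dilutions for 48 h; growth read out as [3H]hypoxanthine incorporation.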

[2] = test system: Plasmodium falciparum; assay: Antiplasmodial activity against chloroquine-sensitive Plasmodium falciparum F32 after 48 hrs; type: functional, organism-based; conditions: F32, 48 h; outline: as §1
[3] = test system: MCF7; assay: Cytotoxicity against human MCF7 cells after 48 hrs by [3H]hypoxanthine incorporation assay; type: functional, cell-based
Outline: (§2)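 MCF7 and Vero cells cultured as for P. falciparum, but with 5% fetal calf serum in place of 5% human serum. Drugs added at various concentrations; growth measured by [3H]hypoxanthine incorporation after 48 h incubation.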

[4] = test system: Vero; assay: Cytotoxicity against african green monkey Vero cells after 48 hrs by [3H]hypoxanthine incorporation assay; type: cell-based; conditions: Chlorocebus sabaeus; outline: as §2

## Cn1c(=O)c2ccccc2c2nc3ccccc3cc21
[1]
  IC50: 181 µM
[2]
  IC50: 355 µM
[3]
  IC50: 154 µM
[4]
  IC50: 42 µM

## Cn1c(=O)c2ccccc2c2ccc3cccnc3c21
[1]
  IC50: 38.2 µM
[2]
  IC50: 36.3 µM
[3]
  IC50: 16.5 µM
[4]
  IC50: 3.35 µM

## Cn1c(=O)c2ccccc2c2c3cccnc3ccc21
[1]
  IC50: 80.7 µM
[2]
  IC50: 96.1 µM
[3]
  IC50: 11.5 µM
[4]
  IC50: 1.75 µM

## COc1cccc2c1C(=O)c1c(O)c3c(c(O)c1C2=O)C[C@@](O)(C(=O)CO)C[C@@H]3O[C@H]1C[C@H](N)[C@H](O)[C@H](C)O1 [DOXORUBICIN]
[3]
  IC50: 0.41 µM
[4]
  IC50: 7.4 µM

## Cn1c(=O)c2ccccc2c2cc3ncccc3cc21
[1]
  IC50: 154 µM
[2]
  IC50: 123 µM
[3]
  IC50: 0.6 µM
[4]
  IC50: 2.85 µM

## Cn1c(=O)c2ccccc2c2ccc3cnccc3c21
[1]
  IC50: 54.8 µM
[2]
  IC50: 61 µM
[3]
  IC50: 11.9 µM
[4]
  IC50: 2.3 µM

## Cn1c(=O)c2ccccc2c2ccc3ncccc3c21
[1]
  IC50: 22.3 µM
[2]
  IC50: 17.6 µM
[3]
  IC50: 12.5 µM
[4]
  IC50: 3.5 µM

## Cn1c(=O)c2ccccc2c2c3ccccc3ncc21
[1]
  IC50: 14.8 µM
[2]
  IC50: 32.7 µM
[3]
  IC50: 30.9 µM
[4]
  IC50: 22.3 µM
